Experimental data as given in ChEMBL document CHEMBL1147605, “Syntheses and biological evaluation of new fluoroquinolone antibacterials containing chiral oxiimino pyrrolidine” (Bioorg Med Chem Lett, 2004).
Converted amounts (≈) assume the structure as drawn.

Key:
Enterococcus sp. = test: In vitro antibacterial activity against the Ofloxacin Resistant Enterococcus knothe 101; type: functional
In short: (§1)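 MICs by agar dilution following National Committee for Clinical Laboratory Standards recommendations; all strains obtained from Hoechst.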

Enterobacter cloacae = test: In vitro antibacterial activity against the Enterobacter cloacae 1321 E; type: functional
Escherichia coli [1] = test: In vitro antibacterial activity against the Escherichia coli 078; type: functional
Klebsiella = test: In vitro antibacterial activity against the Ofloxacin Resistant Klebsiella species 30-92; type: functional; in short: as §1
Pseudomonas aeruginosa [2] = test: In vitro antibacterial activity against the Ofloxacin Resistant Pseudomonas aeruginosa 279II; type: functional; in short: as §1
Pseudomonas aeruginosa [3] = test: In vitro antibacterial activity against the Pseudomonas aeruginosa 1592E; type: functional
Pseudomonas aeruginosa [4] = test: In vitro antibacterial activity against the Pseudomonas aeruginosa 1771M; type: functional
Salmonella typhimurium = test: In vitro antibacterial activity against the Salmonella Typhimurium; type: functional, Salmonella enterica subsp. enterica serovar Typhimurium; conditions: Salmonella enterica
[5] = system: Staphylococcus epidermidis; test: In vitro antibacterial activity against the Ofloxacin Resistant Staphylococcus epidermidis 291; type: functional; in short: as §1
[6] = system: Staphylococcus epidermidis; test: In vitro antibacterial activity against the Ofloxacin Resistant Staphylococcus epidermidis 319; type: functional; in short: as §1
Staphylococcus aureus [7] = test: In vitro antibacterial activity against the Ofloxacin Resistant Staphylococcus aureus 179; type: functional; in short: as §1
Staphylococcus aureus [8] = test: In vitro antibacterial activity against the Ofloxacin Resistant Staphylococcus aureus 293; type: functional; in short: as §1
Staphylococcus aureus [9] = test: In vitro antibacterial activity against the Ofloxacin Resistant Staphylococcus aureus 303; type: functional; in short: as §1
Staphylococcus aureus [10] = test: In vitro antibacterial activity against the Methicillin-Resistant Staphylococcus aureus (MRSA) 690 E; type: functional; in short: as §1
Staphylococcus aureus [11] = test: In vitro antibacterial activity against the Methicillin-Resistant Staphylococcus aureus (MRSA) 692 E; type: functional; in short: as §1
Staphylococcus aureus [12] = test: In vitro antibacterial activity against the Methicillin-Resistant Staphylococcus aureus (MRSA) 697 E; type: functional; in short: as §1
Staphylococcus aureus [13] = test: In vitro antibacterial activity against the Methicillin-Resistant Staphylococcus aureus (MRSA) 701 E; type: functional; in short: as §1
Staphylococcus aureus [14] = test: In vitro antibacterial activity against the Methicillin-Resistant Staphylococcus aureus (MRSA) 705 E; type: functional; in short: as §1
Staphylococcus aureus [15] = test: In vitro antibacterial activity against the Methicillin-Resistant Staphylococcus aureus (MRSA) 707 E; type: functional; in short: as §1
Staphylococcus aureus [16] = test: In vitro antibacterial activity against the Staphylococcus aureus SG511; type: functional
Streptococcus pyogenes [17] = test: In vitro antibacterial activity against the Streptococcus pyogenes 308A; type: functional
Streptococcus pyogenes [18] = test: In vitro antibacterial activity against the Streptococcus pyogenes 77A; type: functional
Escherichia coli [19] = test: In vitro antibacterial activity against the Escherichia coli DC 2; type: functional
Staphylococcus aureus [20] = test: In vitro antibacterial activity against the Staphylococcus aureus 285; type: functional
[21] = Half-life period for the compound was determined in rats at 50 mg/kg dose; type: ADME, organism-based; parameters: dose 50 mg/kg; conditions: rat, in vivo
[22] = Plasma concentration for the compound was determined in rats at 50 mg/kg dose; type: ADME, organism-based; parameters: dose 50 mg/kg; conditions: rat
In short: (§2)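 Pharmacokinetics were measured in SD rats given 50mg/kg, reporting Cmax, Tmax, T1/2 and AUC.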

[23] = Time for maximum plasma concentration reached by compound was determined in rats at 50 mg/kg dose; type: ADME, organism-based; parameters: dose 50 mg/kg; conditions: rat; in short: as §2
[24] = Maximum plasma concentration reached by compound was determined in rats at 50 mg/kg dose; type: ADME, organism-based; parameters: dose 50 mg/kg; conditions: rat; in short: as §2
HepG2 = test: Cytotoxicity was determined for the compound in HepG2 cell line; type: functional, cell-based; conditions: Homo sapiens
V79-4 = test: Cytotoxicity was determined for the compound in V79-4 cell line; type: functional, cell-based; conditions: Cricetulus griseus

SMILES | MIC (Enterococcus sp.) [µg/mL] | MIC (Enterobacter cloacae) [µg/mL] | MIC (Escherichia coli [1]) [µg/mL] | MIC (Klebsiella) [µg/mL] | MIC (Pseudomonas aeruginosa [2]) [µg/mL] | MIC (Pseudomonas aeruginosa [3]) [µg/mL] | MIC (Pseudomonas aeruginosa [4]) [µg/mL] | MIC (Salmonella typhimurium) [µg/mL] | MIC [5] [µg/mL] | MIC [6] [µg/mL] | MIC (Staphylococcus aureus [7]) [µg/mL] | MIC (Staphylococcus aureus [8]) [µg/mL] | MIC (Staphylococcus aureus [9]) [µg/mL] | MIC (Staphylococcus aureus [10]) [µg/mL] | MIC (Staphylococcus aureus [14]) [µg/mL] | MIC (Staphylococcus aureus [16]) [µg/mL] | MIC (Streptococcus pyogenes [17]) [µg/mL] | MIC (Streptococcus pyogenes [18]) [µg/mL] | MIC (Escherichia coli [19]) [µg/mL] | MIC (Staphylococcus aureus [20]) [µg/mL] | other results
CO/N=C1\CN(c2nc3c(cc2F)c(=O)c(C(=O)O)cn3C2CC2)C[C@@]1(C)CN.Cl | 0.391 | 0.007 | 0.025 | 3.12 | 6.25 | 0.781 | 0.391 | 0.013 | 3.12 | 6.25 | 1.56 | 1.56 | 0.781 | 0.025 | 0.049 | 0.049 | 0.195 | 0.098 | 0.098 | 0.049 | MIC (Staphylococcus aureus [11]): 0.025 µg/mL; MIC (Staphylococcus aureus [12]): 0.025 µg/mL; MIC (Staphylococcus aureus [13]): 0.049 µg/mL; MIC (Staphylococcus aureus [15]): 0.013 µg/mL
CC1(CN)CN(c2nc3c(cc2F)c(=O)c(C(=O)O)cn3C2CC2)C/C1=N/OCc1ccccc1.Cl (centres undefined) |  | 0.049 | 0.049 |  |  | 6.25 | 1.56 | 0.098 |  |  |  |  |  |  |  | < 0.002 | 0.195 | 0.025 | 0.098 | < 0.002 | 
CO/N=C1\CN(c2nc3c(cc2F)c(=O)c(C(=O)O)cn3C2CC2)CC1(C)CN.Cl (centres undefined) | 0.098 | 0.004 | 0.004 | 1.56 | 6.25 | 0.781 | 0.391 | 0.007 | 0.391 | 0.391 | 0.195 | 0.195 | 0.195 | 0.004 | 0.013 | 0.004 | 0.098 | 0.025 | 0.049 | 0.007 | MIC (Staphylococcus aureus [11]): < 0.002 µg/mL; MIC (Staphylococcus aureus [12]): 0.007 µg/mL; MIC (Staphylococcus aureus [13]): 0.007 µg/mL; MIC (Staphylococcus aureus [15]): < 0.002 µg/mL
CO/N=C1\CN(c2c(F)c(N)c3c(=O)c(C(=O)O)cn(C4CC4)c3c2F)CC1(C)CN.Cl (centres undefined) | 0.025 | < 0.002 | < 0.002 | 0.781 | 6.25 | 0.391 | 0.195 | < 0.002 | 0.025 | 0.049 | 0.025 | 0.025 | 0.025 |  | 0.004 | < 0.002 | 0.013 | < 0.002 | 0.007 |  | 
CO/N=C1\CN(c2c(F)cc3c(=O)c(C(=O)O)cn(C4CC4)c3c2Cl)CC1(C)CN.Cl (centres undefined) |  | 0.004 | 0.007 |  |  | 0.781 | 0.195 | 0.025 |  |  |  |  |  |  |  | 0.007 | 0.195 | 0.025 | 0.025 | 0.007 | 
CO/N=C1\CN(c2c(F)c(N)c3c(=O)c(C(=O)O)cn(C4CC4)c3c2F)C[C@]1(C)CN.Cl | 0.013 | < 0.002 | < 0.002 | 0.781 | 3.12 | 0.391 | 0.195 | < 0.002 | 0.049 | 0.025 | 0.013 | 0.013 | 0.013 | < 0.002 | < 0.002 | < 0.002 | 0.004 | < 0.002 | < 0.002 |  | half-life [21]: 6.94 h; AUC [22]: 68800 ng·h/mL; Tmax [23]: 1 h; Cmax [24]: 6670 ng/mL; IC50 (HepG2): 11.6 µg/mL; MIC (Staphylococcus aureus [11]): < 0.002 µg/mL; MIC (Staphylococcus aureus [12]): < 0.002 µg/mL; MIC (Staphylococcus aureus [13]): < 0.002 µg/mL; MIC (Staphylococcus aureus [15]): < 0.002 µg/mL; IC50 (V79-4): 0.21 µg/mL
CO/N=C1\CN(c2c(F)c(N)c3c(=O)c(C(=O)O)cn(C4CC4)c3c2F)C[C@@]1(C)CN.Cl | 0.195 | < 0.002 | 0.004 | 1.56 | 3.12 | 0.391 | 0.195 | < 0.002 | 0.391 | 0.781 | 0.195 | 0.195 | 0.195 | 0.004 | 0.007 | < 0.002 | 0.049 | 0.013 | 0.013 | 0.004 | MIC (Staphylococcus aureus [11]): 0.004 µg/mL; MIC (Staphylococcus aureus [12]): 0.004 µg/mL; MIC (Staphylococcus aureus [13]): 0.007 µg/mL
CO/N=C1\CN(c2cc3c(cc2F)c(=O)c(C(=O)O)cn3C2CC2)CC1(C)CN.Cl (centres undefined) |  | 0.013 | 0.013 |  |  | 0.781 | 0.391 | 0.013 |  |  |  |  |  |  |  | 0.007 | 0.098 | 0.013 | 0.025 | 0.013 | 
CO/N=C1\CN(c2c(F)cc3c(=O)c(C(=O)O)cn(C4CC4)c3c2F)CC1(C)CN.Cl (centres undefined) |  | 0.013 | 0.025 |  |  | 1.56 | 0.781 | 0.025 |  |  |  |  |  |  |  | 0.013 | 0.098 | 0.025 | 0.049 | 0.013 | 
O=C(O)c1cn(C2CC2)c2cc(N3CCNCC3)c(F)cc2c1=O [CIPROFLOXACIN] | 0.781 (≈ 2.36 µM) |  |  | 1.56 (≈ 4.72 µM) |  | 0.195 (≈ 0.589 µM) | 0.098 (≈ 0.296 µM) |  | 50 (≈ 151 µM) | 100 (≈ 302 µM) | 12.5 (≈ 37.7 µM) | 12.5 (≈ 37.7 µM) | 12.5 (≈ 37.7 µM) | 0.391 (≈ 1.18 µM) | 0.391 (≈ 1.18 µM) | 0.195 (≈ 0.589 µM) | 3.12 (≈ 9.43 µM) | 0.391 (≈ 1.18 µM) | 0.098 (≈ 0.296 µM) | 0.781 (≈ 2.36 µM) | AUC [22]: 12700 ng·h/mL; Tmax [23]: 0.5 h; IC50 (HepG2): 37.5 µg/mL (≈ 113 µM); MIC (Staphylococcus aureus [11]): 0.391 µg/mL (≈ 1.18 µM); MIC (Staphylococcus aureus [12]): 0.391 µg/mL (≈ 1.18 µM); MIC (Staphylococcus aureus [13]): 0.391 µg/mL (≈ 1.18 µM); MIC (Staphylococcus aureus [15]): 0.195 µg/mL (≈ 0.589 µM); IC50 (V79-4): 58.5 µg/mL (≈ 177 µM)
N[C@@H]1[C@H]2CN(c3nc4c(cc3F)c(=O)c(C(=O)O)cn4-c3ccc(F)cc3F)C[C@@H]12 [TROVAFLOXACIN] |  |  |  |  |  |  |  |  |  |  |  |  |  |  |  |  |  |  |  |  | IC50 (HepG2): 11.2 µg/mL (≈ 26.8 µM); IC50 (V79-4): 3.77 µg/mL (≈ 9.05 µM)
